Assay results pooled from the literature.
Values after ≈ are worked out from the molar mass of the structure shown.

O=C(Nc1ccc(Cl)cc1)Nc1cccc(-c2cn(Cc3ccc(Cl)cc3)nn2)c1
viability (NCI-H1299; cell growth or viability, CCK-8; 50 µM, 72 h): 76.3%

COc1ccc(NC(=O)Nc2ccc(-c3cn(Cc4cccc(Cl)c4)nn3)cc2)cc1
viability (NCI-H1299; cell growth or viability, CCK-8; 50 µM, 72 h): 93.7%

CC[C@H]1OC(=O)[C@H](C)[C@@H](O[C@H]2C[C@@](C)(OC)[C@@H](O)[C@H](C)O2)[C@H](C)[C@@H](O[C@@H]2O[C@H](C)C[C@H](N(C)C)[C@H]2O)[C@](C)(O)C[C@@H](C)CN(C)[C@H](C)[C@@H](O)[C@]1(C)O
MIC (Serratia marcescens; microbial growth; ATCC8100): < 98 µg/mL

COc1ccc(NC(=O)Nc2ccc(-c3cn(Cc4ccc(Br)cc4)nn3)cc2)cc1
viability (NCI-H1299; cell growth or viability, CCK-8; 50 µM, 72 h): 106%

CN(C)CCNC(=O)c1ccc(-c2nc3ccc4[nH]ncc4c3c3c2CCCCC3)cc1
GI50 (22Rv1; cell growth or viability; 72 h): 4.12 µM

Cc1ccc2[nH]nc(-c3nnc(Nc4ccc(C(F)(F)F)cc4)s3)c2c1
MIC (Serratia marcescens; microbial growth; ATCC8100): 62.8 µg/mL (≈ 167 µM)

O=C(NCc1cn(Cc2ccc(Cl)cc2)nn1)Nc1ccccc1Br
viability (NCI-H1299; cell growth or viability, CCK-8; 50 µM, 72 h): 90.7%

Cc1n[nH]c2ccc3nc(-c4ccc(C(=O)NCCN(C)C)cc4)c4c(c3c12)CCCCC4
GI50 (22Rv1; cell growth or viability; 72 h): 7.15 µM

Nc1nn2c(-c3ccco3)cc(-c3ccc(OCc4ccccc4)cc3)nc2c1N=Nc1ccc(F)cc1
MBC (Enterobacter cloacae; microbial killing; ATCC23355): 62.5 µg/mL (≈ 124 µM)

Cc1ccc2[nH]nc(-c3nnc(Nc4ccc(O)cc4)s3)c2c1
MIC (Serratia marcescens; microbial growth; ATCC8100): 62.8 µg/mL (≈ 194 µM)

COc1ccc(NC(=O)Nc2ccc(-c3cn(Cc4ccc(Cl)cc4)nn3)cc2)cc1
viability (NCI-H1299; cell growth or viability, CCK-8; 50 µM, 72 h): 97.9%

Cc1ccc(N=Nc2c(N)nn3c(-c4ccc(Cl)cc4Cl)cc(-c4ccc(OCc5ccccc5)cc4)nc23)cc1
MBC (Enterobacter cloacae; microbial killing; ATCC23355): 62.5 µg/mL (≈ 108 µM)

O=C(NCc1cn(Cc2ccc(Br)cc2)nn1)Nc1ccccc1Br
viability (NCI-H1299; cell growth or viability, CCK-8; 50 µM, 72 h): 89.2%

COc1ccc(NC(=O)Nc2cccc(-c3cn(Cc4ccc(Br)cc4)nn3)c2)cc1
viability (NCI-H1299; cell growth or viability, CCK-8; 50 µM, 72 h): 151%

COc1ccc(N=Nc2c(N)nn3c(-c4ccco4)cc(-c4ccc(OCc5ccccc5)cc4)nc23)cc1
MBC (Enterobacter cloacae; microbial killing; ATCC23355): 62.5 µg/mL (≈ 121 µM)

O=C(NCc1cn(Cc2ccc(Br)cc2)nn1)Nc1ccc(Cl)cc1
viability (NCI-H1299; cell growth or viability, CCK-8; 50 µM, 72 h): 91.5%

COc1ccc(N=Nc2c(N)nn3c(-c4ccc(C)cc4)cc(-c4ccc(OCc5ccccc5)cc4)nc23)cc1
MBC (Enterobacter cloacae; microbial killing; ATCC23355): 125 µg/mL (≈ 231 µM)

COc1ccc(NC(=O)NCc2cn(Cc3ccc(Cl)cc3)nn2)cc1
viability (NCI-H1299; cell growth or viability, CCK-8; 50 µM, 72 h): 79.3%
